{"source": "PubChem BioAssay AID540295", "about": "(The Scripps Research Institute Molecular Screening Center, 2011)", "note": "Screen size: about 360,000 compounds; about 1,700 (0.47%) were called active. Many of the other results were omitted from the sample, so actives are more common in it than they were. A number with no mark means an inactive call.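 The calls were made as follows: active = inhibition above its plate's cutoff, the mean of tested wells on that plate plus 3 SD (cut at about 29% in these data); inactive = the rest.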", "data": [{"molecular_target": "Melanocortin receptor 4 (Homo sapiens) (UniProt P32245)", "sequence (P32245 whole entry, looked up)": "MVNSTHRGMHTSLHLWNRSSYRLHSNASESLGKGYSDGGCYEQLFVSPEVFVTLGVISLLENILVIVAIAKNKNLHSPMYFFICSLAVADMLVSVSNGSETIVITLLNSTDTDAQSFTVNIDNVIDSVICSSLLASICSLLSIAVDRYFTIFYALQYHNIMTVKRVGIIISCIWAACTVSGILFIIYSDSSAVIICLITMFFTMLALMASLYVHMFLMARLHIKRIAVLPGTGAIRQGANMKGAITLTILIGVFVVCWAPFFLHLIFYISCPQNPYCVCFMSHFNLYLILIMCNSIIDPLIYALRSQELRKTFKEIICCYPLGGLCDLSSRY", "assay": "MC4R antagonists of cAMP signaling, primary screen, cell-based, TR-FRET, antagonist arm of biased-ligand search (AID 540295);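 also: 0% = Melanotan II alone and 100% = Melanotan II plus saturating MCL0020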", "settings": "MC4R-expressing cells, MTII-stimulated cAMP, LANCE TR-FRET; at 6.5 µM; active compounds read high", "outline": "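Assay system: U2OS-MC4R stable cell line; Also added: Melanotan II; Technique: Eu-cAMP/anti-cAMP TR-FRET, emission 671 nm; Times: 30-min compound, 1-h challenge, 1-h detection, room temperature.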", "values": [{"smiles": "COc1ccc(-n2nc(C(=O)NCC(=O)N3CCN(c4ccccc4OC)CC3)c3ccccc3c2=O)c(OC)c1", "inhibition": "1.93%"}, {"smiles": "COc1ccc(CSc2nc(N3CCOCC3)c3c(c2C#N)CC(C)(C)OC3)cc1", "inhibition": "19%"}, {"smiles": "O=C(COC(=O)c1c2c(nc3ccccc13)CCCC2)c1ccc(Br)s1", "inhibition": "33.9% (active)"}, {"smiles": "CCC1(C)Cc2c(sc3[nH]c(=S)n(Cc4ccccc4)c(=O)c23)CO1", "note": "(stereo not given)", "inhibition": "3.15%"}, {"smiles": "COc1ccc2oc(N)c(C=O)c(=O)c2c1", "inhibition": "37.6% (active)"}, {"smiles": "O=C(CCNC(=O)C1CCN(S(=O)(=O)c2ccccc2)CC1)NC1CC1", "inhibition": "8.45%"}, {"smiles": "COC(=O)C1=C(C(=O)OC)C(c2cc([N+](=O)[O-])ccc2O)c2sc(=O)[nH]c2S1", "note": "(stereo not given)", "inhibition": "33.3% (active)"}, {"smiles": "CCOC(=O)c1c(C(C#N)C#N)cc(C)nc1C", "inhibition": "1.49%"}, {"smiles": "Cc1ccc(Sc2ccc(NC(=O)c3ccc(F)cc3)cc2C#N)cc1", "inhibition": "33.5% (active)"}, {"smiles": "COc1ccc(S(=O)(=O)N(C)CC(=O)NCCCN2CCOCC2)cc1Cl", "inhibition": "8.85%"}, {"smiles": "COC(=O)COc1ccc2c(=O)c(Oc3ccccc3Br)coc2c1", "inhibition": "11%"}, {"smiles": "CCOC(=O)c1c(NC(=O)COC(=O)c2ccc(S(=O)(=O)C(F)F)cc2)sc(C(=O)N(C)C)c1C", "inhibition": "8.14%"}, {"smiles": "O=C(NCC1CCN(Cc2ccccc2Cl)CC1)Nc1cccc(Cl)c1", "inhibition": "29.6% (active)"}, {"smiles": "CCc1nc2ccc(C(=O)N3CCC(O)(Cc4ccccc4)CC3)cn2c1N(C)C(=O)Cc1ccccc1", "inhibition": "9.63%"}, {"smiles": "CCCS(=O)(=O)NC(=O)C1(C)CCCN(C(=O)c2ccnc(Cl)c2)C1", "note": "(stereo not given)", "inhibition": "-1.37%"}, {"smiles": "COc1ccc(NC(=O)/C(Cl)=C(/Cl)S(=O)Cc2ccc(C)cc2)cn1", "note": "(stereo not given)", "inhibition": "57.8% (active)"}, {"smiles": "CC(CNc1ccc([N+](=O)[O-])c2cccnc12)Nc1c([N+](=O)[O-])cc(C(F)(F)F)cc1[N+](=O)[O-]", "note": "(stereo not given)", "inhibition": "7.59%"}, {"smiles": "S=C(NC1CCCCC1)NN1CCOCC1", "inhibition": "7.17%"}, {"smiles": "COc1ccc(N)cc1NC(=O)CN1CCOCC1", "inhibition": "-2.41%"}, {"smiles": "CN(C)/C=C(/C(=O)c1ccc(F)cc1)S(=O)(=O)c1ccc(F)cc1", "inhibition": "-0.11%"}, {"smiles": "CC12CCC(=O)C=C1CCC1C2C(O)CC2(C)C1CCC2(O)C(O)CO", "note": "(stereo not given)", "inhibition": "1.23%"}, {"smiles": "COc1cccc(NC(=O)c2ccccc2N(Cc2ccccc2)S(C)(=O)=O)c1", "inhibition": "4.09%"}, {"smiles": "O=C(OCC(=O)N1CCCCCC1)c1cnc(Cl)c(Cl)c1", "inhibition": "30.5% (active)"}, {"smiles": "CCc1nc2c(OCc3ccc(C(F)(F)F)cc3)cccn2c1N(C)C(=O)CC(C)C", "inhibition": "6.64%"}, {"smiles": "Cc1cccc(C(=O)N2CCCC(Nc3ccc(C(C)C)cc3)C2)n1", "note": "(stereo not given)", "inhibition": "-4.44%"}, {"smiles": "Cc1sc2nc(-c3ccccc3F)oc(=O)c2c1C", "inhibition": "2.06%"}, {"smiles": "O=C(Nc1nn(Cc2ccccc2F)cc1Br)c1cccs1", "inhibition": "11.3%"}, {"smiles": "CC(C)c1ccc(NC(=O)CCN2C(=O)c3ccc([N+](=O)[O-])cc3C2=O)cc1", "inhibition": "7.45%"}, {"smiles": "O=C(Nc1ccc(F)c([N+](=O)[O-])c1)C1CC(=O)N(Cc2ccccc2)C1", "note": "(stereo not given)", "inhibition": "35.5% (active)"}, {"smiles": "Cc1ccc(C)c(S(=O)(=O)N2CCN(CC(=O)Nc3ccc([N+](=O)[O-])cc3)CC2)c1", "inhibition": "34.2% (active)"}, {"smiles": "O=C(Nc1ccccc1C(=O)N1CCCCCC1)c1ccccc1Cl", "inhibition": "2.65%"}, {"smiles": "COc1ccc(-c2ccc(CCC(=O)O)n2NC(=O)c2ccc(C(C)(C)C)cc2)cc1", "inhibition": "11.2%"}, {"smiles": "O=[N+]([O-])c1ccc(Oc2ccc(F)cc2Br)c2ccncc12", "inhibition": "2.28%"}, {"smiles": "CC(C)Oc1c(Br)cc(Br)cc1/C=N/NC(N)=S", "inhibition": "31.4% (active)"}, {"smiles": "Cc1cc(C)cc(NC(=S)NCCc2c[nH]c3ccccc23)c1", "inhibition": "7.21%"}, {"smiles": "CS/C(=C\\C(=O)c1ccco1)Nc1ccccc1Cl", "inhibition": "12.1%"}, {"smiles": "OC(CN1C2=NCCCN2c2ccccc21)c1ccc(Br)cc1", "note": "(stereo not given)", "inhibition": "-7.35%"}, {"smiles": "CN(C)C(CNC(=O)c1cccc(C#N)c1)c1ccco1", "note": "(stereo not given)", "inhibition": "0.76%"}, {"smiles": "COc1ccc(S(=O)(=O)N2CCSCC2)cc1", "inhibition": "2.98%"}, {"smiles": "O=C(COc1ccc(-n2cnnn2)cc1)Nc1ccccc1Cl", "inhibition": "-4.5%"}, {"smiles": "Cc1ccc(Sc2cc(C(=O)c3ccccc3C(=O)O)ccc2[N+](=O)[O-])cc1", "inhibition": "-7.09%"}, {"smiles": "COCC(=O)Nc1c(C(=O)N2CCCC2)oc2ccccc12", "inhibition": "2.6%"}, {"smiles": "Cc1ccc(Cl)cc1-c1ccc(/C=N/n2cnnc2)o1", "inhibition": "-0.99%"}, {"smiles": "O=C1CCC([N+](=O)[O-])C(c2ccccc2Br)N1", "note": "(stereo not given)", "inhibition": "25.1%"}, {"smiles": "CCOC(=O)C(C)n1cnc2scc(-c3ccc(C)c(C)c3)c2c1=O", "note": "(stereo not given)", "inhibition": "1.47%"}]}]}
